Source: PubChem
Shown are actives, neighbours in structure and some others; about 1.9% of the full set was active somewhere.
PLC-beta3 inh – PLC-beta3 (human) inhibition, primary screen. inhibition, % at 12.2 µM. Purified PLC-beta3, fluorogenic substrate, fluorescence. 370,000 compounds, 0.18% hits. Q01970;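 note: 0% = median of compound wells on plate and 100% = full blocker control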
Target sequence (Q01970 whole entry, looked up): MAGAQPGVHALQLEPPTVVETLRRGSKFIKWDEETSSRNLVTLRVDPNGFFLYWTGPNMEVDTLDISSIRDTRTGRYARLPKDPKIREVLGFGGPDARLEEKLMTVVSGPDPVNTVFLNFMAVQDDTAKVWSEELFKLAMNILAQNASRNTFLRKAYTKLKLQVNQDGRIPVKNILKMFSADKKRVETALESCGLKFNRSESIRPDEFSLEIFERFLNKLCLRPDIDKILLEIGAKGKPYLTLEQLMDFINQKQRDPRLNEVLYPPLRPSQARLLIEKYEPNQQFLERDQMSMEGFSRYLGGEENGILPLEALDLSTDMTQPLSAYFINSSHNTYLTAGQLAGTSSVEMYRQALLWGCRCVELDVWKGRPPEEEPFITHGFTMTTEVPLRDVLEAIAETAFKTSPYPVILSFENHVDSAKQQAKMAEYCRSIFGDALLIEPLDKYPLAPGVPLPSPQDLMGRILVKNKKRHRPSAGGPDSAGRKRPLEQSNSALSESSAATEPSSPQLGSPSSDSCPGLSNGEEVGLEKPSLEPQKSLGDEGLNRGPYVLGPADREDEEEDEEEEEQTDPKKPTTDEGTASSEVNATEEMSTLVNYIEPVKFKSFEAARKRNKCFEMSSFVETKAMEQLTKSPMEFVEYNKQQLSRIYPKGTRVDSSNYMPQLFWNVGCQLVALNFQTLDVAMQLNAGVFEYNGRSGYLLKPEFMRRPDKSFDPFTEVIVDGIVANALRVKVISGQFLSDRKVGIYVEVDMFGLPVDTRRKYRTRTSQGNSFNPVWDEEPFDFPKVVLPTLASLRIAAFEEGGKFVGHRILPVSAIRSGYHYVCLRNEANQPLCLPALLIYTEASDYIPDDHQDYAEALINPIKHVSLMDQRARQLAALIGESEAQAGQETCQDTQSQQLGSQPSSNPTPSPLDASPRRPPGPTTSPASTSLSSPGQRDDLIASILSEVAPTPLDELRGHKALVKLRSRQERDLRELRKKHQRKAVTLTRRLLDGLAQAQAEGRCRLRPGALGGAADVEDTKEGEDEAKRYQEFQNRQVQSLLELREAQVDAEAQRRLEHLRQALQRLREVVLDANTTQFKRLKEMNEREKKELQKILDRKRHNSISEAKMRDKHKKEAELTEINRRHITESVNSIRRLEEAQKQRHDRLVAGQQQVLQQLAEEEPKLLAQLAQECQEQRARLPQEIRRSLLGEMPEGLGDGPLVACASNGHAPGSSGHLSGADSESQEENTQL
proCasp3 act – activators of human procaspase-3 | P42574 | recombinant procaspase-3 D3A, Ac-DEVD-pNA absorbance 405 nm | activation, % at 8.5 µM | 330,000 compounds, 0.11% hits | AID 463141;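 active = activation above the mean of all tested compounds plus 3 SD, cut at about 21% in these data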;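 note: 0% = DMSO alone and 100% = DMSO wells spiked with extra 5 µM PC-3 D3A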
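System: Procaspase-3 D3A mutant. Medium: Zinc-free 300 mM NaCl, 50 mM HEPES, 0.01% Triton X-100. Schedule: 1 h preincubation plus 2 h reaction at 25 °C. Measured by: 405 nm absorbance of p-nitroaniline, reads at 0 and 120 min. Read-out: percent activation relative to control range.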
PLC-gamma1 inh – blocks human PLC-gamma1 enzyme activity. inhibition, % at 12.2 µM. AID 720700. 370,000 compounds, 0.84% hits. purified PLC-gamma1, fluorogenic substrate, fluorescence. P19174; in the data active = inhibition above about 9.5%
procasp7 counter – activates human procaspase-7, counter-screen for procaspase-3 activators. P55210. 330,000 compounds, 0.093% hits. AID 463210. recombinant procaspase-7, Ac-DEVD-pNA absorbance 405 nm; D23A/D198A/D206A triple mutant, cannot self-cleave; scale: DMSO 0, 5 µM enzyme 100. activation, % at 8.5 µM;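 active = percent activation above the screen-wide mean plus 3 SD, cut at about 25% in these data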
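Test system: Procaspase-7 triple mutant (PC-7 D3A). Also added: Ac-DEVD-pNA substrate, 400 µM as added. Schedule: 1 h enzyme–compound preincubation and 2 h substrate reaction, both 25 °C. Signal: p-Nitroaniline absorbance at 405 nm, read at 0 and 120 min. Control set: low DMSO alone, high DMSO plus 5 µM PC-7.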
sPLA2-III inh – Blocks human group III sPLA2 activity; Q9NZ20; QFRET BODIPY PC-A2 liposome hydrolysis, fluorescence; inhibition, % at 12.2 µM; 370,000 compounds, 0.56% hits;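 active = inhibition above mean plus 3 SD of compounds lying within the high and low control bounds, cut at about 19% in these data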;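 note: 0% = median of test compound wells and 100% = no enzyme DMSO wells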
Arr AP2 block – blocks beta-arrestin peptide binding to AP2 adaptin | AID 504490 | FITC-arrestin peptide / GST-AP2 beads, flow cytometry; AP2 beta2 appendage carries R879A mutation | 340,000 compounds, 0.31% hits | inhibition, % at 10 µM;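 active = inhibition above a set limit, near 3 SD of compounds lacking own fluorescence, cut at about 54% in these data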;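 note: plate controls were DMSO wells for no effect and 5 µM unlabelled arrestin peptide for full effect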
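System: GST-tagged AP2 beta2-adaptin appendage (R879A) on 4 µm glutathione beads / Reagent: FITC-arrestin peptide, 50 nM / Detection: HyperCyt-sampled flow cytometry, FL1 channel, ex 488/em 535 nm / Timing: 12 min plus 1 h, RT / Buffer or medium: PBS plus Tween 20 (0.05%) and BSA (0.1%)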
PLCg1 ctr – PLC-gamma1 inhibition, counter-screen for PLC-beta3 hits | inhibition, % at 12.3 µM | 3,300 compounds, 3.1% hits | purified PLC-gamma1, fluorogenic substrate, fluorescence | shares compounds with PLC-gamma1 inh | AID 743258; in the data active = inhibition above about 9.5%
PLCbeta3 conf – human PLC-beta3 inhibition, confirmation | 3,300 compounds, 1% hits | purified PLC-beta3, fluorogenic substrate fluorescence | shares compounds with PLC-gamma1 inh | inhibition, % at 12.3 µM
An asterisk follows results filed as active; . = no result given. Cut-off read from the data, not from the text of the source, unless noted: active = inhibition above about 11%; inactive = the rest.

SMILES	PLC-beta3 inh	proCasp3 act	PLC-gamma1 inh	procasp7 counter	sPLA2-III inh	Arr AP2 block	PLCg1 ctr	PLCbeta3 conf
COc1ccc2c(c1)C[C@@H]1CC(C)(C)CN1S2(=O)=O	0	.	1	.	2	.	.	.
CCOc1cc(CNCc2ccccc2)ccc1OCc1ccc(Cl)cc1	1	-12	17*	-3	5	0	-1	-1
CN1CCN(c2ccc(CNC[C@H]3O[C@@H](n4cnc5c(=O)[nH]c(N)nc54)[C@H](O)[C@@H]3O)c(F)c2)CC1	2	.	9.8*	.	17	.	-9	-6
CC(=O)Nc1ccc(-c2ccnc3c2CC(C)(C(=O)NCCc2ccccc2)O3)cc1 (stereo not drawn)	6	.	14*	.	-5	.	-4	0
CC(=O)Nc1cccc(-c2nnc3n2CC(C)S3)c1 (stereo not drawn)	5	12	15*	-2	0	-32	-6	-2
C[C@@]12C(=O)N(c3cccc(F)c3)C(=O)N1[C@@H]1c3ccccc3OC[C@@H]1[C@H]2c1ccccc1	6	1	10.0*	5	10	-4	4	4
COc1ccc(N2CCN(C(=O)C(=O)c3c[nH]c4ccccc34)CC2)cc1	-2	4	9.8*	2	-8	12	-4	-1
COc1ccccc1N(CC(=O)Nc1ccccc1C(=O)NC(C)C)S(C)(=O)=O	2	3	2	4	-2	2	.	.
Cc1cc(SCCC(=O)O)nc2ccccc12	3	-1	-2	-1	5	3	.	.
CC1(Cc2ccc(F)cc2)C(=O)Nc2ccc(S(=O)(=O)NC3CCCCC3)cc21 (stereo not drawn)	11*	.	6	.	-27	.	-9	-3
O=C(O)c1ccc(Cl)cc1NC(=O)C1CCCO1 (stereo not drawn)	12*	3	2	12	3	2	-6	-6
CC1(c2nnnn2C2CCCCC2)CCCC(=O)N1CCc1ccc(O)cc1 (stereo not drawn)	1	.	1	.	2	.	.	.
CCCCCCCCN1C(=O)[C@H](CC(=O)NCc2ccc(OC)c(OC)c2)C[C@@]2(C(=O)OC)CCCCC=C12	-2	.	-1	.	-13	.	.	.
O=C(CN1CCN(C(=O)N2CCCCC2)CC1)Nc1ccc(F)cc1	-2	1	11*	-7	8	8	0	-6
COCCNC(=S)N(C)[C@H]1C[C@H]2c3[nH]c4c(-c5ccc6c(c5)OCO6)cccc4c3CCN2C[C@H]1[C@H](C)O	-13	.	-10	.	-8	.	.	.
Cc1c(C)n(C(=O)CSc2nncn2C)c2ccccc12	2	-2	7	14	11	5	.	.
CCOc1ccc(S(=O)(=O)N2CCC(C(=O)N3CCCC3)CC2)cc1C	3	4	11*	-16	-2	10	3	2
COC(=O)[C@]12C[C@H](CC(=O)NCc3cccc(C(F)(F)F)c3)C(=O)N(CCC3=CCCCC3)C1=C[C@H](C(C)C)O[C@@H]2C1CC1	2	.	2	.	1	.	.	.
Cc1cc(-c2n[nH]c(=S)n2N=Cc2ccc(O)cc2)n[nH]1	6	.	6	.	7	.	.	.
